Experimental findings from ChEMBL document CHEMBL1126560, “Endothelin-1 analogues substituted at both position 18 and 19: highly potent endothelin antagonists with no selectivity for either receptor subtype ETA or ETB” (J Med Chem, 1993) are described below.

The target of assay [1] is T1, Endothelin-1 receptor (Sus scrofa) (UniProt Q29010).
T1 sequence (whole entry): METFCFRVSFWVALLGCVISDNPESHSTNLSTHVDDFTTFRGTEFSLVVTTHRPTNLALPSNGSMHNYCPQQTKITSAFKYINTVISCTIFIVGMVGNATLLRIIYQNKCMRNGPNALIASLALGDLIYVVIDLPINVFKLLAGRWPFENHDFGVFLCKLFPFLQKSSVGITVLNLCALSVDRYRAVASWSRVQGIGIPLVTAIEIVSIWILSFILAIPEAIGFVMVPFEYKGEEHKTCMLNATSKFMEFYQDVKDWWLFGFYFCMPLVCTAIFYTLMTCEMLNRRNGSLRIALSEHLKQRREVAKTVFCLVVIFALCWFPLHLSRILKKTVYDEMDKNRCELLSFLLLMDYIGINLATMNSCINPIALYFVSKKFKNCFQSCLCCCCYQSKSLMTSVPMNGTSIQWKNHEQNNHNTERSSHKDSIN
Nature of the assay: Endothelin A receptor agonist activity as maximum vasoconstriction in porcine coronary artery. The format is functional, tissue-based. A digest of the protocol: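 Porcine right coronary artery, endothelium-denuded helical strips in Krebs-Henseleit, 37 °C, isometric tension. Compound applied cumulatively, up to 1 μM. Maximal contraction expressed as % of 60 mM KCl-induced tension; n in parentheses.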

The target of a further assay is T2, Endothelin-1 receptor (Sus scrofa, UniProt Q29010).
T2 sequence (Q29010 whole entry): T1 sequence (whole entry)
Nature of the assay: Tested for the competitive binding versus [125I]- ET-1 determined in porcine cardiac ventricular membrane for Endothelin A receptor. A digest of the protocol:
(§1)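 Membranes (porcine cardiac ventricle at 12 μg/mL for ETA; bovine cerebrum at 150 μg/mL for ETB) in pH 7.2 Tris/EGTA/Mg acetate/0.1% BSA buffer with protease inhibitors. Incubated with 100 pM [125I]ET-1 and varied compound for 1 h at 25 °C, then filtered and counted by gamma counter. IC50 given as mean ± SEM of ≥3 determinations.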

Assay [2] addresses T3, Endothelin receptor type B (Bos taurus, UniProt P28088).
T3 sequence (P28088 whole entry): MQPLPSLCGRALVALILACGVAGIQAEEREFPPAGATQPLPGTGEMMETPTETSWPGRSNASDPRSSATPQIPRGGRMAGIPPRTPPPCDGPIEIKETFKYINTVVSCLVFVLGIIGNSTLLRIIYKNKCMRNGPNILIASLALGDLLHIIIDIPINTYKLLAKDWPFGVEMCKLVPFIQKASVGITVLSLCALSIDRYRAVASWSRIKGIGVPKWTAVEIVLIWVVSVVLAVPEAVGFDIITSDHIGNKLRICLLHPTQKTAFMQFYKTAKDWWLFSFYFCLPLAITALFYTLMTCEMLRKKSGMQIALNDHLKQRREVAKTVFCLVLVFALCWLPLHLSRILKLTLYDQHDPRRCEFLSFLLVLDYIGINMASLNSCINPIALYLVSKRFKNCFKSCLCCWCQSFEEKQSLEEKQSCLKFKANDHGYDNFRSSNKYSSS
Nature of the assay: Tested for the competitive binding versus [125I]- ET-1 determined in bovine cerebrum membrane for Endothelin B receptor. The format is cell membranes. An outline of the steps:
as §1

Molecules are shown by their SMILES. Where only a bound is given, the exact number is not on record here.

On to `CC[C@H](C)[C@H](NC(=O)[C@H](CC(C)C)NC(=O)[C@H](CC(=O)O)NC(=O)[C@H](CC(C)C)NC(=O)[C@H](Cc1c[nH]cn1)NC(=O)[C@@H]1CSSC[C@@H](N)C(=O)N[C@@H](CO)C(=O)N[C@@H]2CSSC[C@@H](NC(=O)[C@H](CCC(=O)O)NC(=O)[C@@H](CCCCN)NC(=O)[C@H](CC(=O)O)NC(=O)[C@@H](CCSC)NC(=O)[C@H](CC(C)C)NC(=O)[C@@H](CO)NC(=O)[C@H](CO)NC2=O)C(=O)N[C@@H](C(C)C)C(=O)N[C@H](Cc2ccc(O)cc2)C(=O)N[C@@H](Cc2ccccc2)C(=O)N1)C(=O)N[C@@H](Cc1c[nH]c2ccccc12)C(=O)O`, for which, in assay [1], the Max vasoconstriction was determined as 73.
Still for that read-out and setting: under `CCC[C@H](NC(=O)[C@@H](NC(=O)[C@H](CC(C)C)NC(=O)[C@H](Cc1c[nH]cn1)NC(=O)[C@@H]1CSSC[C@@H](N)C(=O)N[C@@H](CO)C(=O)N[C@@H]2CSSC[C@@H](NC(=O)[C@H](CCC(=O)O)NC(=O)[C@@H](CCCCN)NC(=O)[C@H](CC(=O)O)NC(=O)[C@@H](CCSC)NC(=O)[C@H](CC(C)C)NC(=O)[C@@H](CO)NC(=O)[C@H](CO)NC2=O)C(=O)N[C@@H](C(C)C)C(=O)N[C@H](Cc2ccc(O)cc2)C(=O)N[C@@H](Cc2ccccc2)C(=O)N1)[C@@H](C)O)C(=O)N[C@H](C(=O)N[C@@H](Cc1c[nH]c2ccccc12)C(=O)O)[C@@H](C)CC` stands 112.
Turning to `CC[C@H](C)[C@H](NC(=O)[C@H](CC(C)C)NC(=O)[C@H](CC(=O)O)NC(=O)[C@H](CC(C)C)NC(=O)[C@H](Cc1c[nH]cn1)NC(=O)[C@@H]1CSSC[C@H](N)C(=O)N[C@@H](CO)C(=O)N[C@H]2CSSC[C@H](NC(=O)[C@H](CCC(=O)O)NC(=O)[C@H](CCCCN)NC(=O)[C@H](CC(=O)O)NC(=O)[C@H](CCSC)NC(=O)[C@H](CC(C)C)NC(=O)[C@H](CO)NC(=O)[C@H](CO)NC2=O)C(=O)N[C@@H](C(C)C)C(=O)N[C@@H](Cc2ccc(O)cc2)C(=O)N[C@@H](Cc2ccccc2)C(=O)N1)C(=O)N[C@@H](Cc1c[nH]c2ccccc12)C(=O)O`, the IC50 worked out at 750 pM on Endothelin-1 receptor and 170 pM in assay [2].
The matching figures for `CC[C@H](C)[C@H](NC(=O)[C@@H](NC(=O)[C@H](CC(C)C)NC(=O)[C@H](Cc1c[nH]cn1)NC(=O)[C@@H]1CSSC[C@H](N)C(=O)N[C@@H](CO)C(=O)N[C@H]2CSSC[C@H](NC(=O)[C@H](CCC(=O)O)NC(=O)[C@H](CCCCN)NC(=O)[C@H](CC(=O)O)NC(=O)[C@H](CCSC)NC(=O)[C@H](CC(C)C)NC(=O)[C@H](CO)NC(=O)[C@H](CO)NC2=O)C(=O)N[C@@H](C(C)C)C(=O)N[C@@H](Cc2ccc(O)cc2)C(=O)N[C@@H](Cc2ccccc2)C(=O)N1)[C@@H](C)O)C(=O)N[C@H](C(=O)N[C@@H](Cc1c[nH]c2ccccc12)C(=O)O)[C@@H](C)CC`: 190 pM and 330 pM.
In turn, `CC[C@H](C)[C@H](NC(=O)[C@@H](NC(=O)[C@@H](NC(=O)[C@H](CC(C)C)NC(=O)[C@H](Cc1c[nH]cn1)NC(=O)[C@@H]1CSSC[C@@H](N)C(=O)N[C@@H](CO)C(=O)N[C@@H]2CSSC[C@@H](NC(=O)[C@H](CCC(=O)O)NC(=O)[C@@H](CCCCN)NC(=O)[C@H](CC(=O)O)NC(=O)[C@@H](CCSC)NC(=O)[C@H](CC(C)C)NC(=O)[C@@H](CO)NC(=O)[C@H](CO)NC2=O)C(=O)N[C@@H](C(C)C)C(=O)N[C@H](Cc2ccc(O)cc2)C(=O)N[C@@H](Cc2ccccc2)C(=O)N1)[C@@H](C)O)C(C)C)C(=O)N[C@@H](Cc1c[nH]c2ccccc12)C(=O)O` showed a Max vasoconstriction in assay [1] of 128.
`CC[C@H](C)[C@H](NC(=O)[C@H](CC(=O)O)NC(=O)[C@H](CC(C)C)NC(=O)[C@H](Cc1c[nH]cn1)NC(=O)[C@@H]1CSSC[C@@H](N)C(=O)N[C@H](CO)C(=O)N[C@H]2CSSC[C@@H](NC(=O)[C@H](CCC(=O)O)NC(=O)[C@H](CCCCN)NC(=O)[C@@H](CC(=O)O)NC(=O)[C@H](CCSC)NC(=O)[C@@H](CC(C)C)NC(=O)[C@H](CO)NC(=O)[C@@H](CO)NC2=O)C(=O)N[C@@H](C(C)C)C(=O)N[C@H](Cc2ccc(O)cc2)C(=O)N[C@@H](Cc2ccccc2)C(=O)N1)C(=O)N[C@H](C(=O)N[C@@H](Cc1c[nH]c2ccccc12)C(=O)O)[C@@H](C)CC` registered a Max vasoconstriction in assay [1] of 120.
For the compound `CC[C@H](C)[C@H](NC(=O)[C@@H](NC(=O)[C@H](CC(C)C)NC(=O)[C@H](Cc1c[nH]cn1)NC(=O)[C@@H]1CSSC[C@@H](N)C(=O)N[C@@H](CO)C(=O)N[C@@H]2CSSC[C@@H](NC(=O)[C@H](CCC(=O)O)NC(=O)[C@@H](CCCCN)NC(=O)[C@H](CC(=O)O)NC(=O)[C@@H](CCSC)NC(=O)[C@H](CC(C)C)NC(=O)[C@@H](CO)NC(=O)[C@H](CO)NC2=O)C(=O)N[C@@H](C(C)C)C(=O)N[C@H](Cc2ccc(O)cc2)C(=O)N[C@@H](Cc2ccccc2)C(=O)N1)[C@@H](C)O)C(=O)N[C@H](C(=O)N[C@@H](Cc1c[nH]c2ccccc12)C(=O)O)[C@@H](C)CC`, in assay [1], the Max vasoconstriction was 76.
The compound `CC[C@H](C)[C@H](NC(=O)[C@H](CC(C)C)NC(=O)[C@H](CC(C)C)NC(=O)[C@H](Cc1c[nH]cn1)NC(=O)[C@@H]1CSSC[C@@H](N)C(=O)N[C@@H](CO)C(=O)N[C@@H]2CSSC[C@@H](NC(=O)[C@H](CCC(=O)O)NC(=O)[C@@H](CCCCN)NC(=O)[C@H](CC(=O)O)NC(=O)[C@@H](CCSC)NC(=O)[C@H](CC(C)C)NC(=O)[C@@H](CO)NC(=O)[C@H](CO)NC2=O)C(=O)N[C@@H](C(C)C)C(=O)N[C@H](Cc2ccc(O)cc2)C(=O)N[C@@H](Cc2ccccc2)C(=O)N1)C(=O)N[C@H](C(=O)N[C@@H](Cc1c[nH]c2ccccc12)C(=O)O)[C@@H](C)CC` registered a Max vasoconstriction in assay [1] of 0.
Compound `CC[C@H](C)[C@H](NC(=O)[C@H](CC(C)(C)C)NC(=O)[C@@H](NC(=O)[C@H](CC(C)C)NC(=O)[C@H](Cc1c[nH]cn1)NC(=O)[C@@H]1CSSC[C@@H](N)C(=O)N[C@@H](CO)C(=O)N[C@@H]2CSSC[C@@H](NC(=O)[C@H](CCC(=O)O)NC(=O)[C@@H](CCCCN)NC(=O)[C@H](CC(=O)O)NC(=O)[C@@H](CCSC)NC(=O)[C@H](CC(C)C)NC(=O)[C@@H](CO)NC(=O)[C@H](CO)NC2=O)C(=O)N[C@@H](C(C)C)C(=O)N[C@H](Cc2ccc(O)cc2)C(=O)N[C@@H](Cc2ccccc2)C(=O)N1)[C@@H](C)O)C(=O)N[C@@H](Cc1c[nH]c2ccccc12)C(=O)O` gave a Max vasoconstriction in assay [1] of 0.
With `CCC[C@H](NC(=O)[C@@H](NC(=O)[C@H](CC(C)C)NC(=O)[C@H](Cc1cnc[nH]1)NC(=O)[C@@H]1CSSC[C@H](N)C(=O)N[C@@H](CO)C(=O)N[C@H]2CSSC[C@H](NC(=O)[C@H](CCC(=O)O)NC(=O)[C@H](CCCCN)NC(=O)[C@H](CC(=O)O)NC(=O)[C@H](CCSC)NC(=O)[C@H](CC(C)C)NC(=O)[C@H](CO)NC(=O)[C@H](CO)NC2=O)C(=O)N[C@@H](C(C)C)C(=O)N[C@@H](Cc2ccc(O)cc2)C(=O)N[C@@H](Cc2ccccc2)C(=O)N1)[C@@H](C)O)C(=O)N[C@H](C(=O)N[C@@H](Cc1c[nH]c2ccccc12)C(=O)O)[C@@H](C)CC`, the IC50 at Endothelin-1 receptor is 200 pM.
As to `CC[C@H](C)[C@H](NC(=O)[C@@H](NC(=O)[C@@H](NC(=O)[C@H](CC(C)C)NC(=O)[C@H](Cc1c[nH]cn1)NC(=O)[C@@H]1CSSC[C@H](N)C(=O)N[C@@H](CO)C(=O)N[C@H]2CSSC[C@H](NC(=O)[C@H](CCC(=O)O)NC(=O)[C@H](CCCCN)NC(=O)[C@H](CC(=O)O)NC(=O)[C@H](CCSC)NC(=O)[C@H](CC(C)C)NC(=O)[C@H](CO)NC(=O)[C@H](CO)NC2=O)C(=O)N[C@@H](C(C)C)C(=O)N[C@@H](Cc2ccc(O)cc2)C(=O)N[C@@H](Cc2ccccc2)C(=O)N1)[C@@H](C)O)C(C)C)C(=O)N[C@@H](Cc1c[nH]c2ccccc12)C(=O)O`, at Endothelin-1 receptor, the IC50 turned out to be 180 pM.
With `CC[C@H](C)[C@H](NC(=O)[C@H](CC(=O)O)NC(=O)[C@H](CC(C)C)NC(=O)[C@H](Cc1c[nH]cn1)NC(=O)[C@@H]1CSSC[C@@H](NC(=O)[C@H](CCC(=O)O)NC(=O)[C@@H](CCCCN)NC(=O)[C@H](CC(=O)O)NC(=O)[C@@H](CCSC)NC(=O)[C@H](CC(C)C)NC(=O)[C@@H](CO)NC(=O)[C@H](CO)NC(=O)[C@H]2CSSC[C@@H](N)C(=O)N[C@@H](CO)C(=O)N2)C(=O)N[C@@H](C(C)C)C(=O)N[C@H](Cc2ccc(O)cc2)C(=O)N[C@@H](Cc2ccccc2)C(=O)N1)C(=O)N[C@H](C(=O)N[C@@H](Cc1c[nH]c2ccccc12)C(=O)O)[C@@H](C)CC`, in assay [1], the Max vasoconstriction was greater than 80.

In general, IC50 refers to the concentration that gives 50% inhibition. Low readings indicate higher potency, high ones lower potency.
